Compound activity as filed in PubChem.
Compounds with a hit are over-represented: about 1.3% of the library has one in this group of screens.
MEX-5 binding = C. elegans MEX-5 TCR-2 RNA binding activity. MEX-5/FITC-TCR2 RNA binding, fluorescence polarization; active compounds read low. activity score (negative = inhibition of binding), % at 10 µM. Q9XUB2. 300,000 compounds, 0.38% hits;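 active = inhibition past about -25% in most replicates, and total fluorescence under double the plate's negative control median, limit read from the data; inconclusive = replicates evenly split on the limit, or fluorescence at least double controls; inactive = too little inhibition in most replicates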;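 note: 0% = DMSO and -100% = 5 µM competing unlabeled TCR2 RNA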
T cell modulator = modulates CD8 T cell binding to vesicles | 2C CD8+ T cell-vesicle binding, flow cytometry; active compounds read low | response (vesicle binding), % at 7 µM | 330,000 compounds, 0.068% hits;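 active = response, share of CD8 T cells binding vesicles, and their 90th percentile fluorescence all below set limits, cut at about 80% in these data, passing the limit was not always enough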;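 note: values below 100% mean blocked vesicle binding to the CD8+ T cells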
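Benchmarks: naked versus QL9-loaded vesicles / Assay system: purified 2C TCR transgenic mouse naive CD8+ T cells / Technique: high-throughput flow cytometry with anti-B7-1 and anti-CD8 staining / Timing: Cell–vesicle co-incubation 1.5 h at 37 °C, staining 20 min on ice / Read-out: percent CD8+ FL2 mean versus row control / Probe or stimulus: QL9-loaded Drosophila micro-vesicles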
Keap1-Nrf2 PPI = inhibitors of human Keap1-Nrf2 protein-protein interaction | Keap1 Kelch-Nrf2 peptide fluorescence polarization, 1536-well | 340,000 compounds, 0.15% hits | inhibition, % at 9.4 µM | Q14145; in the data active = inhibition above about 12%; inconclusive = no clear call, values can overlap the other calls; inactive = below about 7.3%;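 note: human Keap1 Kelch domain with fluorescein labeled Nrf2 9mer peptide probe; 0% = neutral control wells and 100% = peptide positive control; higher means more block of Keap1 binding to Nrf2 peptide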
GRK2 aptamer HTS = blocks RNA aptamer binding to human GRK2; P25098; bead flow cytometry, FAM-aptamer displacement from GRK2; inhibition of aptamer binding, % at 10 µM; 330,000 compounds, 0.59% hits; AID 488847;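 active = inhibition of aptamer binding above 40%, roughly 3 SD of noise, on plates passing a quality check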;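 note: median bead fluorescence of bound FAM aptamer so fluorescent compounds give negative values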
Target sequence (P25098 whole entry, looked up): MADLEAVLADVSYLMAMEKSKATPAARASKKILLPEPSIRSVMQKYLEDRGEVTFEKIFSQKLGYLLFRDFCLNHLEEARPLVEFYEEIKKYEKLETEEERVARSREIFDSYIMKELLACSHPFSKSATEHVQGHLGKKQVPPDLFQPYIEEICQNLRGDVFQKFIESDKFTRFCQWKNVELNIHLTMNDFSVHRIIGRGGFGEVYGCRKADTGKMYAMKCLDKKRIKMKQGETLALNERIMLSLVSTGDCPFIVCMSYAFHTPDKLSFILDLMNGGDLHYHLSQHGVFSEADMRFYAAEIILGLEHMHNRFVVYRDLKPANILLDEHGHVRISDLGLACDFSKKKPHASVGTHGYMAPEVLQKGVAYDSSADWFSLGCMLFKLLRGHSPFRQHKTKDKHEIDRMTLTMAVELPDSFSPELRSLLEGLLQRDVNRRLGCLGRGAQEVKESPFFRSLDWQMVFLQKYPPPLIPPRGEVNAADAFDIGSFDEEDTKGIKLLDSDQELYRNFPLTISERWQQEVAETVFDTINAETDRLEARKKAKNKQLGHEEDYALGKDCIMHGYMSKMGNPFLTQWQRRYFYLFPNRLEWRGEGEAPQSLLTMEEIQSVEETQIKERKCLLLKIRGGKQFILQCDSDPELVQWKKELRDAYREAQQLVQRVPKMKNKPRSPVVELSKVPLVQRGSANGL
C-LANA FP = inhibitors of KSHV LANA C-terminal domain DNA binding | 340,000 compounds, 0.078% hits | inhibition, % at 9 µM | MBP-C-LANA/FAM-LBS DNA binding, fluorescence polarization;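 active = highest replicate inhibition at or above 60% at 9 µM, even if other replicates fall short; inactive = all replicates below 60% inhibition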;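 note: 0% = neutral control wells and 100% = 4 µM acridine orange control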
EBV gp42 inh = inhibitors of Epstein-Barr virus glycoprotein 42 | Q1HVG2 | Fluorescence polarization binding assay, mP read-out | inhibition, % (tested at 21.74 µM) | 220,000 compounds, 0.42% hits | AID 1085; in the data active = inhibition above about 50%
GRK2 CP1 = confirmation of human GRK2 inhibitors displacing RNA aptamer | shares compounds with GRK2 aptamer HTS | AID 504451 | bead-bound GRK2, FAM-aptamer displacement, flow cytometry | 2,000 compounds, 4% hits | aptamer displacement, % at 10 µM;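 active = aptamer displacement above 40%, near three times the noise of non-fluorescent compounds, on plates passing quality checks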;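 note: negative values mostly reflect intrinsic compound fluorescence rather than true enhancement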
Aptamer quench = quenches fluorescent RNA aptamer, GRK2 hit artifact; shares compounds with GRK2 aptamer HTS; Fluorescent RNA aptamer beads, quenching, flow cytometry; active compounds read high; fluorescence change (kMESF span), kMESF (test concentration not listed); 110 tested, under 10 active; AID 504521;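 active = compounds whose bead fluorescence drops by more than 37 kMESF across the dose range, marking them as dye quenchers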
FAM quench CP1 = aptamer fluorescence quenching in GRK2 counter-screen | 2,000 tested, under 10 active | Carboxyfluorescein RNA aptamer on beads, flow cytometry quenching; active compounds read low | shares compounds with GRK2 aptamer HTS | fluorescence response (% of DMSO), % at 10 µM;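 active = compounds that quench the bead-bound fluorescent RNA probe, cutting fluorescence to under half of the solvent control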;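 note: counterscreen run without GRK2 so only probe quenching by compound is measured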
GRK2 confirm 2 = confirmation of human GRK2 inhibitors binding RNA aptamer site; AID 504782; inhibition of aptamer binding, % at 10 µM; 360 tested, under 10 active; shares compounds with GRK2 aptamer HTS; bead-bound GRK2, FAM-aptamer displacement, flow cytometry;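 active = inhibition of aptamer binding above 40%, about triple the noise seen with nonglowing compounds, on plates passing quality control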;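 note: negative values mostly come from compounds that fluoresce themselves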
FAM quench SP = counter-screen for GRK2 binding hits: quenchers of fluorescent RNA aptamer; carboxyfluorescein RNA aptamer beads, flow cytometry quenching; active compounds read low; AID 588494; 360 tested, under 10 active; shares compounds with GRK2 aptamer HTS; fluorescence response vs DMSO, % at 10 µM;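 active = response vs DMSO under 50%, meaning signal dropped by over half, treated as fluorescence quencher; inconclusive = no clear call, values can overlap the other calls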;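 note: labelled aptamer on streptavidin beads without GRK2 as a quench counter-screen; 100% = bead fluorescence of DMSO wells and lower means quenching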
FAM quench DR = aptamer fluorescence quenching in GRK2 powder counter-screen; shares compounds with GRK2 aptamer HTS; Bead-bound FAM RNA aptamer fluorescence quenching, flow cytometry; active compounds read low; fluorescence ratio to DMSO, % at 11.1 µM; 35 tested, under 10 active;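 active = compounds that dim the fluorescent label, raw bead signal shifting by over 33 units between lowest and highest dose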
Starred values were filed as active, the others as inactive; i = inactive; ? = inconclusive; . = not tested or not shown.

SMILES	MEX-5 binding	T cell modulator	Keap1-Nrf2 PPI	GRK2 aptamer HTS	C-LANA FP	EBV gp42 inh	GRK2 CP1	FAM quench CP1	others
COc1ccc(S(=O)(=O)NCc2csc(C)n2)cc1OC	1	254	0	3	-2	.	.	.
CCOC(=O)c1sc2nc3c(SCC(=O)O)cc(C(=O)c4cc(F)ccc4O)cn3c(=O)c2c1C	0	511	0	9	0	41	.	.
O=C(Nc1cccc(-c2ccc(N3CCOCC3)nn2)c1)c1ccccc1	-3	248	0	0	-1	.	19	100	Aptamer quench=-1.6
Cc1oc(-c2ccccc2Cl)nc1CSCC(=O)NC1CCCC1	0	274	-6	30	1	-14	0	99
CCNc1nc(SCC(=O)Nc2ccc(Cl)c(Cl)c2)nc(N(C)C)n1	2	244	3	45*	1	-34	0	105
O=C(NCc1ccccc1)c1cccc(NC(=O)c2ccccc2)c1	.	.	8	.	-1	.	2	103
COc1ccc(/C=C2\SC(=N)N(c3nccs3)C2=O)cc1OC	-12	209	-5	5	9	-15	.	.
O=C(O)C1C2C=CC(CC2)C1C(=O)O (stereo unspecified)	-1	278	-1	60*	19	-5	52*	100	Aptamer quench=-0.4
CCOCc1cnc(C)nc1NCC(=O)c1c(C)[nH]c2ccccc12	1	179	1	56*	-1	-51	-1	100
Cc1ccccc1-n1ccnc1SCC(=O)NC1CCCC1	-2	156	-3	49*	1	.	2	100
Clc1ccc(NCc2cccnc2)cc1	-1	172	2	0	1	.	.	.
Cc1cccc(Cn2ccc(NC(=O)c3cccnc3)n2)c1	-1	178	-7	0	-1	2	.	.
CCc1ccc(NS(=O)(=O)c2ccc3c(c2)CCN3C(=O)CCC(=O)O)cc1	0	862	-3	52*	2	.	.	.	GRK2 confirm 2=6;FAM quench SP=102
O=C(Nc1ccc2nc(-c3ccco3)c(-c3ccco3)nc2c1)NC1CC1	-1	.	0	.	1	40	.	.
CCOc1ccc(CCNC(=O)C2CC(C)=CCC2C(=O)O)cc1OCC (stereo unspecified)	-1	194	2	66*	7	.	53*	98	Aptamer quench=4.1
CCOC(=O)Cc1nnc(Nc2cccc(C)c2)c2ccccc12	-1	182	1	92*	0	11	11	133
COC(=O)c1ccc(S(=O)(=O)NCc2ccc(S(N)(=O)=O)cc2)o1	1	340	-7	0	0	-3	.	.
COc1ccc(S(=O)(=O)N2CCCCC2)cc1NC(=O)CCNC(=O)c1ccc(Cl)cc1	.	293	3	47*	0	.	0	104	GRK2 confirm 2=-8;FAM quench SP=106
Nc1cc(Oc2cccnc2)cc([N+](=O)[O-])c1	0	.	-2	.	0	3	.	.
CCC1CCCCN1Cc1nc2c(c(=O)n(C)c(=O)n2C)n1CC(C)C (stereo unspecified)	-3	296	6	0	0	.	4	97
Cc1c(/C=N\NC(=O)c2c[nH]c3ccccc23)cnn1C	-4	216	-1	99*	0	-10	-2	91
Cc1sc2c(c1C)C(=O)/C(=C\Nc1ccccn1)S(=O)(=O)N2C	2	226	-1	57*	0	-5	-3	94
COCCNC(=O)CCC1CCN(Cc2ccc(-c3ccccc3)cc2)CC1	2	204	-5	0	-4	.	.	.
COC(=O)Cc1ccc(NC(=S)N2CCN(C(=O)C3CCCO3)CC2)cc1 (stereo unspecified)	-2	355	-2	0	0	.	.	.
CCOC(=O)C1CCCN(C(=O)C2COc3ccccc3O2)C1 (stereo unspecified)	.	.	-5	.	0	.	.	.
SMILES	MEX-5 binding	T cell modulator	Keap1-Nrf2 PPI	GRK2 aptamer HTS	C-LANA FP	EBV gp42 inh	GRK2 CP1	FAM quench CP1	others
CCN(CC)C(=O)Cn1cc(S(=O)(=O)CC(=O)Nc2ccccc2F)c2ccccc21	-2	935	-6	4	0	.	.	.
CCN(CC)c1ccc(NC(=O)Cn2nnc(-c3cccc(OC)c3OC)n2)c(C)c1	-2	344	-4	95*	-1	-18	1	96
O=C1CC(c2ccc(O)c(O)c2)Oc2cc(O)cc(O)c21 (stereo unspecified)	5	168	-2	0	3	-19	.	.
CC(=O)NS(=O)(=O)c1cccnc1Nc1ccc(Cl)c(Cl)c1	-2	220	0	83*	-1	-1	-2	105
O=C(CCc1ccc(Oc2cc([N+](=O)[O-])cc([N+](=O)[O-])c2)cc1)NC1CCCC1	0	85	5	99*	3	3	2	92
O=C(CS(=O)(=O)c1cccc(C(F)(F)F)c1)Nc1ccccc1Cl	-1	234	4	1	-1	-8	.	.	GRK2 confirm 2=-5;FAM quench SP=107
CC1CCc2c(sc(NC(=O)c3ccc(-c4ccccc4[N+](=O)[O-])o3)c2C#N)C1 (stereo unspecified)	0	709	-4	73*	1	-21	3	94
CC(=O)N1CCN(Cc2nc3cc(Cl)ccc3c(=O)[nH]2)CC1	0	275	-5	87*	0	-5	42*	100	Aptamer quench=9.8;GRK2 confirm 2=-3;FAM quench SP=96;FAM quench DR=102
COc1ccc(OCC(=O)N2CCN(c3nnc(-c4ccc(C)cc4)c4ccccc34)CC2)cc1	7	367	1	54*	0	2	1	91
COc1ccc(C(=O)Nc2cccc(C(=O)NCc3ccco3)c2)cc1	-2	242	-5	0	-5	8	-1	96
CC(=O)CCc1c(C)[nH]c2ccc(NC(C)=O)cc2c1=O	0	333	-4	1	1	-6	.	.
